Source: ChEMBL document CHEMBL6120954, “Development of Fragment-Based Inhibitors of the Bacterial Deacetylase LpxC with Low Nanomolar Activity” (J Med Chem, 2024)
Converted amounts (≈) assume the structure as drawn.

Experiments:
[1] = Metabolic stability in CD-1 mouse liver S9 fraction assessed as half life in presence of NADPH by HPLC-MS/MS analysis; assay type: ADME, subcellular
Method in brief: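 Compound at 1 μM was incubated at 37 °C for 120 min with pooled mouse liver S9 (1 mg/mL), 2 mM NADPH, 1 mM UDPGA, 10 mM MgCl₂, 5 mM GSH and 0.1 mM PAPS. Aliquots taken at set times were quenched with 2 volumes of cold acetonitrile containing diphenhydramine internal standard and centrifuged. Remaining compound was quantified by HPLC–MS/MS to derive half-life, with testosterone, verapamil and ketoconazole as activity controls.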

[2] = Metabolic stability in CD-1 mouse microsome; assay type: ADME; settings: microsomes
[3] = molecular target: T1, UDP-3-O-acyl-N-acetylglucosamine deacetylase (Pseudomonas aeruginosa, UniProt B5ATN6); experiment: Inhibition of Pseudomonas aeruginosa LpxC
T1 sequence (B5ATN6 whole entry): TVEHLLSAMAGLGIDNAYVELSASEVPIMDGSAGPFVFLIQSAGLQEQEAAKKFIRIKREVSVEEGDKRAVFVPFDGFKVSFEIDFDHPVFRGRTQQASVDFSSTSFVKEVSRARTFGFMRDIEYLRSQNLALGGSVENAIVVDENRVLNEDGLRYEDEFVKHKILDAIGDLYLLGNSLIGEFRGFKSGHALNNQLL
Method in brief: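 Buffer was 50 mM potassium phosphate pH 7.5, 80 μM DTT, 0.02% Brij 35 and 2% DMSO, with inhibitor at 5 nM–5 μM, for 30 min at 37 °C. The reaction was stopped with HCl. Substrate and product were quantified by LC–MS/MS MRM peak areas relative to the uninhibited reaction, in at least two runs.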

[4] = Inhibition of Escherichia coli LpxC C63A mutant assessed as inhibition constant incubated for 30 mins by microplate reader analysis
Method in brief: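 Purified E. coli LpxC C63A (15 nM final), expressed in E. coli BL21(DE3), with 25 μM UDP-3-O-[(R)-3-hydroxymyristoyl]-N-acetylglucosamine. Buffer was 40 mM MES pH 6.0, 80 μM DTT, 0.02% Brij 35 and 2% DMSO, with inhibitor at 20 nM–20 μM, for 30 min at 37 °C. The reaction was stopped with NaOH, neutralised with acetic acid, and product was derivatised with o-phthaldialdehyde/2-mercaptoethanol (ex 340, em 460 nm). Runs were done at least three times.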

Escherichia coli [5] = experiment: Antibacterial activity against Escherichia coli BL21(DE3) assessed as Diameter of inhibition zone incubated for 20 hrs by disc diffusion assay; assay type: functional
Method in brief: (§1)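 E. coli BL21(DE3) and the defective strain D22 were grown overnight in LB at 37 °C and 200 rpm, and 150 μL was spread on LB agar. Each compound (0.15 μmol in 10 or 15 μL DMSO) was spotted on 6 mm filter paper discs, with DMSO as negative and CHIR-090 as positive control. Plates were incubated overnight at 37 °C and the growth-inhibition zone diameter was measured.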

Escherichia coli [6] = experiment: Antibacterial activity against Escherichia coli D22 assessed as inhibition of visible bacterial growth incubated for 20 hrs by microdilution method; assay type: functional
Method in brief: (§2)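 Broth microdilution in LB. Overnight cultures (37 °C, 200 rpm) were diluted 1:1000 and mixed with 2-fold compound dilutions in DMSO, giving 5 × 10⁵ cfu mL⁻¹, 5% DMSO and final compound concentrations of 64–0.016 μg mL⁻¹. Plates were incubated 20 h at 37 °C. MIC was the lowest concentration preventing visible growth, from at least three runs on separate days.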

Escherichia coli [7] = experiment: Antibacterial activity against Escherichia coli BL21(DE3) assessed as inhibition of visible bacterial growth incubated for 20 hrs by microdilution method; assay type: functional; method in brief: as §2
Escherichia coli [8] = experiment: Antibacterial activity against Escherichia coli D22 assessed as diameter of inhibition zone incubated for 20 hrs by disc diffusion assay; assay type: functional; method in brief: as §1
[9] = molecular target: Elastase (Pseudomonas aeruginosa (strain ATCC 15692 / PAO1 / 1C / PRS 101 / LMG12228)) (UniProt P14756); experiment: Inhibition of Pseudomonas aeruginosa PA14 LasB at 20 uM by FRET assay relative to control
Sequence of Elastase (Pseudomonas aeruginosa (strain ATCC 15692 / PAO1 / 1C / PRS 101 / LMG12228)) (P14756 198-498 limits assumed): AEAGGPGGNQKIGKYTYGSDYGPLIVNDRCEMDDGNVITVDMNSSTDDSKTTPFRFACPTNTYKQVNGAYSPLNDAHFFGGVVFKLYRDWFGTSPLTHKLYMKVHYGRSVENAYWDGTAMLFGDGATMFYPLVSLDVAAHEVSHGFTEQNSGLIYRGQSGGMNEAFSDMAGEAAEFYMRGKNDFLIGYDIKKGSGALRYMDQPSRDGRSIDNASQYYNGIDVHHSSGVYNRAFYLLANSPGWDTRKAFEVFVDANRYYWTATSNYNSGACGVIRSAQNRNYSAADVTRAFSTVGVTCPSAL

Elastase = Elastase (Pseudomonas aeruginosa (strain ATCC 15692 / PAO1 / 1C / PRS 101 / LMG12228), UniProt P14756); experiment: Inhibition of Pseudomonas aeruginosa PA14 LasB by FRET assay
Sequence of Elastase (P14756 whole entry): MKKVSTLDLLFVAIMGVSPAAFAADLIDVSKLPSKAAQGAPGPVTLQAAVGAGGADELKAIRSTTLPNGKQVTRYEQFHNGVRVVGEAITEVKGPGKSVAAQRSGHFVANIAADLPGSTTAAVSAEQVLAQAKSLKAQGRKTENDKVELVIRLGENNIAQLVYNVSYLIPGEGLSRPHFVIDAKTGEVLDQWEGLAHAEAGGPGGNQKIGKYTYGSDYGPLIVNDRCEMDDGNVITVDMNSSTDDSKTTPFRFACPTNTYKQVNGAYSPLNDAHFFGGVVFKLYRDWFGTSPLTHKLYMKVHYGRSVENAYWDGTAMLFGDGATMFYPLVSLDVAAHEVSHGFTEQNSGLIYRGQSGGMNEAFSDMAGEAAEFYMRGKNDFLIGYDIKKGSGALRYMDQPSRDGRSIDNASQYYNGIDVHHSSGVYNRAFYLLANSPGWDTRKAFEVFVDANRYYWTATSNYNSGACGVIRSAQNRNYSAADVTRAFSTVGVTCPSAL

[10] = Plasma protein binding in human; assay type: ADME, cell-free
Homo sapiens = species on record: Homo sapiens; experiment: Inhibition of TACE (unknown origin) at 100 uM relative to control

inhibition [9]	SMILES	Ki [4]	diameter of the inhibition zone (DIZ) (Escherichia coli [5])	also measured
	O=C(NC[C@H](OCc1ccc(C#Cc2ccc(CN3CCOCC3)cc2)cc1)C(=O)NO)c1cc[nH]n1			t1/2 [1]: 1.07 h; Stability [2]: Stable
	CCc1ccc(-c2ccc(C(=O)N[C@H](C(=O)NO)[C@@H](C)NCc3ccccn3)cc2)cc1			IC50 [3]: 0.0948 µM
	O=C(NC[C@@H](OCc1ccc(C#Cc2ccc(CN3CCOCC3)cc2)cc1)C(=O)NO)c1ccc(-c2ccccc2)cc1	> 2.54 µM		
	O=C(NO)[C@@H](COCc1ccccc1)OCc1ccc(C#Cc2ccc(CN3CCOCC3)cc2)cc1		<=6 mm	
	O=C(COCc1ccc(C#Cc2ccc(CN3CCOCC3)cc2)cc1)NO	1.5 µM	16.5 mm	MIC (Escherichia coli [6]): 1 mg/L (≈ 2.63 µM); MIC (Escherichia coli [7]): 64 mg/L (≈ 168 µM); diameter of the inhibition zone (DIZ) (Escherichia coli [8]): 20.3 mm
	O=C(NO)[C@H](CO)OCc1ccc(C#Cc2ccc(CN3CCOCC3)cc2)cc1	0.41 µM	15.7 mm	MIC (Escherichia coli [6]): 1 mg/L (≈ 2.44 µM); MIC (Escherichia coli [7]): 32 mg/L (≈ 78 µM); diameter of the inhibition zone (DIZ) (Escherichia coli [8]): 25.8 mm
	O=C(NC[C@H](OCc1ccc(C#Cc2ccc(CN3CCOCC3)cc2)cc1)C(=O)NO)c1ccccc1			MIC (Escherichia coli [7]): > 16 mg/L
	O=C(NC[C@@H](OCc1ccc(C#Cc2ccc(CN3CCOCC3)cc2)cc1)C(=O)NO)c1ccc2[nH]ccc2c1	1.15 µM		
< 10%	O=C(NC[C@H](OCc1ccc(C#Cc2ccc(CN3CCOCC3)cc2)cc1)C(=O)NO)c1cnc2ccccc2c1	0.117 µM		
	O=C(NC[C@@H](OCc1ccc(C#Cc2ccc(CN3CCOCC3)cc2)cc1)C(=O)NO)c1ccc2ccccc2n1	> 2.54 µM	<=6 mm	
< 10%	O=C(NC[C@H](OCc1ccc(C#Cc2ccc(CN3CCOCC3)cc2)cc1)C(=O)NO)c1ccc(Oc2ccccc2)cc1	0.323 µM		
	Cc1noc(C)c1C(=O)NC[C@H](OCc1ccc(C#Cc2ccc(CN3CCOCC3)cc2)cc1)C(=O)NO	0.127 µM		
< 10%	O=C(NC[C@H](OCc1ccc(C#Cc2ccc(CN3CCOCC3)cc2)cc1)C(=O)NO)c1cc2ccccc2[nH]1	0.087 µM		
< 10%	O=C(NC[C@H](OCc1ccc(C#Cc2ccc(CN3CCOCC3)cc2)cc1)C(=O)NO)c1ccc2[nH]ccc2c1	0.00946 µM		Stability [2]: Stable
	O=C(NO)[C@H](COCc1ccccc1)OCc1ccc(C#Cc2ccc(CN3CCOCC3)cc2)cc1		<=6 mm	
< 10%	O=C(NC[C@H](OCc1ccc(C#Cc2ccc(CN3CCOCC3)cc2)cc1)C(=O)NO)c1cccc(-c2ccccc2)c1	0.0415 µM		
	O=C(NC[C@@H](OCc1ccc(C#Cc2ccc(CN3CCOCC3)cc2)cc1)C(=O)NO)c1c[nH]c2ccccc12	1.58 µM		

inhibition [9]	SMILES	Ki [4]	diameter of the inhibition zone (DIZ) (Escherichia coli [5])	also measured
	O=C(NC[C@@H](OCc1ccc(C#Cc2ccc(CN3CCOCC3)cc2)cc1)C(=O)NO)c1ccccc1			MIC (Escherichia coli [7]): > 16 mg/L
< 10%	Cc1noc(C)c1C(=O)NC[C@@H](OCc1ccc(C#Cc2ccc(CN3CCOCC3)cc2)cc1)C(=O)NO	> 2.54 µM		
	O=C(NC[C@@H](OCc1ccc(C#Cc2ccc(CN3CCOCC3)cc2)cc1)C(=O)NO)c1ccc(Oc2ccccc2)cc1	> 2.54 µM		
< 10%	O=C(NO)[C@H](CN(Cc1ccccc1)Cc1ccccc1)OCc1ccc(C#Cc2ccc(CN3CCOCC3)cc2)cc1	> 2.54 µM	<=6 mm	MIC (Escherichia coli [7]): 8 mg/L (≈ 13.6 µM)
	O=C(NC[C@H](OCc1ccc(C#Cc2ccc(CN3CCOCC3)cc2)cc1)C(=O)NO)c1ccc2ccccc2n1	0.377 µM		
< 10%	O=C(NC[C@H](OCc1ccc(C#Cc2ccc(CN3CCOCC3)cc2)cc1)C(=O)NO)c1ccc(-c2ccccc2)cc1	> 2.54 µM		
	O=C(NO)[C@@H](CN(Cc1ccccc1)Cc1ccccc1)OCc1ccc(C#Cc2ccc(CN3CCOCC3)cc2)cc1	> 2.54 µM	<=6 mm	MIC (Escherichia coli [7]): > 64 mg/L; diameter of the inhibition zone (DIZ) (Escherichia coli [8]): <=6 mm
	O=C(NC[C@@H](OCc1ccc(C#Cc2ccc(CN3CCOCC3)cc2)cc1)C(=O)NO)c1cccc(-c2ccccc2)c1	> 2.54 µM		
	O=C(NO)[C@@H](CO)OCc1ccc(C#Cc2ccc(CN3CCOCC3)cc2)cc1	0.24 µM	12.3 mm	MIC (Escherichia coli [6]): 2 mg/L (≈ 4.87 µM); MIC (Escherichia coli [7]): 64 mg/L (≈ 156 µM); diameter of the inhibition zone (DIZ) (Escherichia coli [8]): 22 mm
	O=C(NC[C@@H](OCc1ccc(C#Cc2ccc(CN3CCOCC3)cc2)cc1)C(=O)NO)c1cnc2ccccc2c1	> 2.54 µM		
	O=C(NC[C@@H](OCc1ccc(C#Cc2ccc(CN3CCOCC3)cc2)cc1)C(=O)NO)c1cc(-c2ccccc2)[nH]n1	> 2.54 µM	<=6 mm	
< 10%	O=C(NO)[C@H](OCc1ccc(C#Cc2ccc(CN3CCOCC3)cc2)cc1)[C@H](O)COCc1ccccc1			
	O=C(NC[C@H](OCc1ccc(C#Cc2ccc(CN3CCOCC3)cc2)cc1)C(=O)NO)c1c[nH]c2ccccc12	0.0107 µM		Stability [2]: Stable; fraction unbound [10]: < 0.03; inhibition (Homo sapiens): < 10%
	O=C(NC[C@@H](OCc1ccc(C#Cc2ccc(CN3CCOCC3)cc2)cc1)C(=O)NO)c1cc2ccccc2[nH]1	> 2.54 µM		
< 10%	O=C(NC[C@H](OCc1ccc(C#Cc2ccc(CN3CCOCC3)cc2)cc1)C(=O)NO)c1cc(-c2ccccc2)[nH]n1	0.0852 µM		
< 10%	Cc1noc(C)c1COC[C@H](O)[C@H](OCc1ccc(C#Cc2ccc(CN3CCOCC3)cc2)cc1)C(=O)NO			

SMILES	inhibition [9]	Ki [4]	diameter of the inhibition zone (DIZ) (Escherichia coli [5])	also measured
O=C(NO)[C@H](OCc1ccc(C#Cc2ccc(CN3CCOCC3)cc2)cc1)[C@@H](O)COCc1ccccc1	< 10%	0.87 µM	8.5 mm	MIC (Escherichia coli [6]): 4 mg/L (≈ 7.54 µM); MIC (Escherichia coli [7]): > 64 mg/L; diameter of the inhibition zone (DIZ) (Escherichia coli [8]): 13.3 mm
O=C(NO)[C@@H](OCc1ccc(C#Cc2ccc(CN3CCOCC3)cc2)cc1)[C@H](O)COCc1ccccc1	64.9%			IC50 (Elastase): 14.8 µM
O=C(NO)[C@@H](OCc1ccc(C#Cc2ccc(CN3CCOCC3)cc2)cc1)[C@@H](O)COCc1ccccc1	61%	0.28 µM	11.2 mm	MIC (Escherichia coli [6]): 0.13 mg/L (≈ 0.245 µM); IC50 (Elastase): 17.7 µM; MIC (Escherichia coli [7]): 4 mg/L (≈ 7.54 µM); diameter of the inhibition zone (DIZ) (Escherichia coli [8]): 19.5 mm
